The test system of one series is Mycobacterium kansasii. In words: Antimycobacterial activity against Mycobacterium kansasii CNCTC My 235/80 after 6 days by microdilution panel method. The format is functional. The note with it: CNCTC My 235/80, 144 h. The procedure, abridged:
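Microdilution panel; compounds dissolved in DMSO and diluted with Šula's semisynthetic medium. Cultures grown in Šula's semisynthetic medium, pH 5.5, 37 °C. After 6 days of incubation, MIC (µg/mL) read visually. MICs also converted to molar units (µmol/L). PZA run as standard.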

For series [1], the system named is Mycobacterium tuberculosis. Briefly: Antimycobacterial activity against Mycobacterium tuberculosis H37Rv CNCTC My 331/88 after 14 days by microdilution panel method. The class given is functional. The following applies: H37Rv CNCTC My 331/88, 336 h. The procedure, abridged:
(§1)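 Compounds dissolved in DMSO, diluted in Šula's semisynthetic medium in microdilution panels. Cultures grown in Šula's medium, pH 5.5, 37 °C. After 14 days incubation, activity read visually as MIC (µg/mL), also converted to µmol/L. Pyrazinamide run as standard.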
On the technique in general: Broth dilution looks for growth in wells or tubes with falling amounts of substance.

In series [2] the test system is Mycobacterium avium. Briefly: Antimycobacterial activity against Mycobacterium avium CNCTC My 152/73 after 14 days by microdilution panel method. The following applies: CNCTC My 152/73, 336 h. The class given is functional. The procedure, abridged:
as §1

Series [3] is described as follows: Partition coefficient, log k of the compound. The format is physicochemical. The following applies: octanol/water. In a few lines: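 Capacity factor k measured by isocratic RP-HPLC on an end-capped non-polar C18 column, with methanol as organic modifier in the mobile phase. Value given as log k and used as a lipophilicity index converted to the logP scale.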

Series [4] relates to Mycobacterium avium. In words: Antimycobacterial activity against Mycobacterium avium CNCTC My 80/72 after 14 days by microdilution panel method. The class given is functional. The following applies: CNCTC My 80/72, 336 h. The procedure, abridged:
as §1

Series [5] is described as follows: Aqueous solubility of the compound. The following applies: buffer. The format is physicochemical.

In brackets after ≈: the same amount, converted by molar mass.

For the molecule `N#Cc1cnc(C#N)c(Cl)n1`, the MIC (in general, the least concentration at which growth counts as inhibited) against Mycobacterium kansasii was greater than 200 mg/L; in series [1], 25 mg/L (≈ 152 µM); against Mycobacterium avium [2], 100 mg/L (≈ 608 µM); in the series on Mycobacterium avium [4], 100 mg/L (≈ 608 µM). For the same molecule, in series [3], the “log K” value stood at 0.5792.
Take `CNc1nc(C#N)cnc1C#N`: the MIC was 100 mg/L (≈ 628 µM) against Mycobacterium kansasii, 100 mg/L (≈ 628 µM) in series [1], greater than 200 mg/L against Mycobacterium avium [2] and greater than 200 mg/L in the series on Mycobacterium avium [4]. The “log K” value in series [3] is given as 0.5859.
In the case of `CCNc1nc(C#N)cnc1C#N`, the MIC is 200 mg/L (≈ 1150 µM) against Mycobacterium kansasii, 100 mg/L (≈ 577 µM) in series [1], greater than 200 mg/L against Mycobacterium avium [2] and greater than 200 mg/L with Mycobacterium avium [4]. Also, in series [3], the “log K” value stood at 0.6146.
For the molecule `CCCNc1nc(C#N)cnc1C#N`, the MIC (in the series with Mycobacterium kansasii; in series [1]; against Mycobacterium avium [2]; against Mycobacterium avium [4]) was 200 mg/L (≈ 1070 µM) in each case. In addition, the “log K” value in series [3] is 0.6497.
As for `CCCCNc1nc(C#N)cnc1C#N`, the MIC (against Mycobacterium kansasii; in series [1]; with Mycobacterium avium [2]; with Mycobacterium avium [4]) was 100 mg/L (≈ 497 µM) throughout. The “log K” value in series [3] was found to be 0.7088.
With `CCCCCNc1nc(C#N)cnc1C#N`, the minimal inhibitory concentration (MIC) in the series on Mycobacterium kansasii was found to be 100 mg/L (≈ 465 µM); in series [1] it was 50 mg/L (≈ 232 µM); against Mycobacterium avium [2] it was 100 mg/L (≈ 465 µM); against Mycobacterium avium [4] it was 100 mg/L (≈ 465 µM). In addition, the “log K” value in series [3] turned out to be 0.7901.
For `CCCCCCNc1nc(C#N)cnc1C#N`, the MIC with Mycobacterium kansasii was 50 mg/L (≈ 218 µM); in series [1], 25 mg/L (≈ 109 µM); with Mycobacterium avium [2] it was 100 mg/L (≈ 436 µM); in the series with Mycobacterium avium [4], 100 mg/L (≈ 436 µM). The “log K” value in series [3] is 0.9133.
With `CCCCCCCNc1nc(C#N)cnc1C#N`, the MIC is greater than 200 mg/L in the series with Mycobacterium kansasii, 12.5 mg/L (≈ 51.4 µM) in series [1], greater than 200 mg/L with Mycobacterium avium [2] and greater than 200 mg/L in the series with Mycobacterium avium [4]. Also, the “log K” value in series [3] is recorded as 1.0243.
For the molecule `CCCCCCCCNc1nc(C#N)cnc1C#N`, the MIC with Mycobacterium kansasii was 100 mg/L (≈ 389 µM); in series [1] it was 25 mg/L (≈ 97.1 µM); against Mycobacterium avium [2], greater than 200 mg/L; with Mycobacterium avium [4], greater than 200 mg/L. The “log K” value in series [3] came to 1.1953.
For `N#Cc1cnc(C#N)c(NC2CCCC2)n1`, the solubility entry in series [5] is listed as “Insoluble”. For the same molecule, the MIC (with Mycobacterium kansasii; in series [1]; in the series on Mycobacterium avium [2]; against Mycobacterium avium [4]) was greater than 200 mg/L each time. Moreover, in series [3], the “log K” value was 0.7273.
Regarding `N#Cc1cnc(C#N)c(NC2CCCCC2)n1`, the solubility result in series [5] is reported as “Insoluble”. The MIC (against Mycobacterium kansasii; in series [1]; in the series with Mycobacterium avium [2]; in the series with Mycobacterium avium [4]) was greater than 200 mg/L in each case. Besides, the “log K” value in series [3] came to 0.7896.
As to `N#Cc1cnc(C#N)c(NC2CCCCCC2)n1`, the solubility result in series [5] is listed as “Insoluble”. The MIC (with Mycobacterium kansasii; in series [1]; against Mycobacterium avium [2]; in the series with Mycobacterium avium [4]) was greater than 200 mg/L in each case. The “log K” value in series [3] worked out at 0.8789.
On to `CCN(CC)c1nc(C#N)cnc1C#N`, for which the MIC in the series on Mycobacterium kansasii is 100 mg/L (≈ 497 µM); in series [1] it was 100 mg/L (≈ 497 µM); against Mycobacterium avium [2], greater than 200 mg/L; against Mycobacterium avium [4] it was greater than 200 mg/L. Further, the “log K” value in series [3] turned out to be 0.6685.
With `CN1CCN(c2nc(C#N)cnc2C#N)CC1`, the MIC (in the series on Mycobacterium kansasii; in series [1]; in the series with Mycobacterium avium [2]; against Mycobacterium avium [4]) was greater than 200 mg/L in each case. Further, the “log K” value in series [3] came out at 0.5946.
As for `N#Cc1cnc(C#N)c(N2CCOCC2)n1`, the MIC in the series with Mycobacterium kansasii is 200 mg/L (≈ 929 µM); in series [1], 200 mg/L (≈ 929 µM); with Mycobacterium avium [2], greater than 200 mg/L; with Mycobacterium avium [4], greater than 200 mg/L. Moreover, the “log K” value in series [3] was found to be 0.583.
Take `NC(=O)c1cnccn1` [PYRAZINAMIDE]: the MIC in the series on Mycobacterium kansasii is greater than 200 mg/L; in series [1], 12.5 mg/L (≈ 102 µM); in the series on Mycobacterium avium [2], greater than 200 mg/L; with Mycobacterium avium [4] it was greater than 200 mg/L. Further, in series [3], the “log K” value amounted to 0.0514.

Source of the values: ChEMBL document CHEMBL1949516, “Synthesis and antimycobacterial evaluation of N-substituted 3-aminopyrazine-2,5-dicarbonitriles” (Bioorg Med Chem Lett, 2012).
